In brackets after ≈: the same amount, converted by molar mass. Bridge positions count the residues as written; N and C are the ends. Square brackets hold non-standard residues; d marks the D form. Peptide text beside a SMILES is read from it. * marks the point of attachment. X1 = CC[C@H](C)CCCCC(=O)*; Dab = NCC[C@H](N)C(=O)O
Key:
Escherichia coli [1] = experiment: Antibacterial activity against Escherichia coli ATCC 25922 after 24 hrs; assay type: functional; settings: ATCC 25922, 24 h
How it was run: (§1)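 Broth microdilution. Mid-log bacteria in MHB at a final (0.5−1) × 10^5 CFU/mL were mixed with equal volumes of peptide serially diluted in 0.2% BSA. Plates were incubated 24 h at 37 °C and read at A492. MIC is the lowest concentration inhibiting 95% of growth. Each test was repeated at least 3 times.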

Escherichia coli [2] = experiment: Antibacterial activity against Escherichia coli 1005 after 24 hrs; assay type: functional; settings: Escherichia coli, 1005, 24 h; how it was run: as §1
Salmonella typhimurium [3] = experiment: Antibacterial activity against Salmonella typhimurium ATCC 14028 after 24 hrs; assay type: functional, Salmonella enterica subsp. enterica serovar Typhimurium; settings: Salmonella enterica, ATCC 14028, 24 h; how it was run: as §1
[4] = Antibacterial activity against Salmonella pullorum ATCC 7913 after 24 hrs; assay type: functional, Salmonella enterica subsp. enterica serovar Pullorum; settings: Salmonella enterica, ATCC 7913, 24 h; how it was run: as §1
Staphylococcus aureus [5] = experiment: Antibacterial activity against Staphylococcus aureus ATCC 29213 after 24 hrs; assay type: functional; settings: ATCC 29213, 24 h
How it was run: (§2)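 Modified NCCLS broth microdilution. Mid-log bacteria at (0.5−1) × 10^5 CFU/mL in MHB were mixed 1:1 with peptide serially diluted in 0.2% BSA and incubated 24 h at 37 °C. Absorbance was read at 492 nm; MIC is the lowest concentration inhibiting 95% of growth. At least 3 repeats.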

Staphylococcus aureus [6] = experiment: Antibacterial activity against methicillin-resistant Staphylococcus aureus ATCC 4330 after 24 hrs; assay type: functional; settings: ATCC 4330, 24 h; how it was run: as §2
[7] = tested on: Staphylococcus epidermidis; experiment: Antibacterial activity against Staphylococcus epidermidis ATCC 12228 after 24 hrs; assay type: functional; settings: ATCC 12228, 24 h; how it was run: as §1
Staphylococcus aureus [8] = experiment: Antibacterial activity against Staphylococcus aureus ATCC 25923 after 24 hrs; assay type: functional; settings: ATCC 25923, 24 h; how it was run: as §2
Escherichia coli [9] = experiment: Bactericidal activity against Escherichia coli ATCC 25922; assay type: functional; settings: read-out: MBC99.9
How it was run: (§3)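 Wells from the 24 h, 37 °C MHB microdilution plates (bacteria at a final (0.5−1) × 10^5 CFU/mL; peptide diluted in 0.2% BSA) were plated on agar and incubated overnight. MBC is the lowest concentration killing >99.9% of cells. Each test was reproduced at least 3 times.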

Escherichia coli [10] = experiment: Bactericidal activity against Escherichia coli 1005; assay type: functional; settings: read-out: MBC99.9; how it was run: as §3
Salmonella typhimurium [11] = experiment: Bactericidal activity against Salmonella typhimurium ATCC 14028; assay type: functional, Salmonella enterica subsp. enterica serovar Typhimurium; settings: Salmonella enterica, read-out: MBC99.9; how it was run: as §3
[12] = Bactericidal activity against Salmonella pullorum ATCC 7913; assay type: functional, Salmonella enterica subsp. enterica serovar Pullorum; settings: Salmonella enterica, read-out: MBC99.9; how it was run: as §3
Staphylococcus aureus [13] = experiment: Bactericidal activity against Staphylococcus aureus ATCC 29213; assay type: functional; settings: read-out: MBC99.9; how it was run: as §3
Staphylococcus aureus [14] = experiment: Bactericidal activity against methicillin-resistant Staphylococcus aureus ATCC 4330; assay type: functional; settings: read-out: MBC99.9
How it was run: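 Bacteria at (0.5−1) × 10^5 CFU/mL in MHB were exposed to serially diluted peptide (0.2% BSA) for 24 h at 37 °C, then 50 μL aliquots were plated on agar overnight. MBC is the lowest concentration killing >99.9% of cells. At least 3 repeats.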

[15] = tested on: Staphylococcus epidermidis; experiment: Bactericidal activity against Staphylococcus epidermidis ATCC 12228; assay type: functional; settings: read-out: MBC99.9; how it was run: as §3
Staphylococcus aureus [16] = experiment: Bactericidal activity against Staphylococcus aureus ATCC 25923; assay type: functional; settings: read-out: MBC99.9; how it was run: as §3
Escherichia coli [17] = experiment: Antibacterial activity against Escherichia coli ATCC 25922 after 18 hrs in presence of NaCl by broth dilution method; assay type: functional; settings: ATCC 25922, 18 h
Escherichia coli [18] = experiment: Antibacterial activity against Escherichia coli ATCC 25922 after 18 hrs in presence of KCl by broth dilution method; assay type: functional; settings: ATCC 25922, 18 h
Escherichia coli [19] = experiment: Antibacterial activity against Escherichia coli ATCC 25922 after 18 hrs in presence of NH4Cl by broth dilution method; assay type: functional; settings: ATCC 25922, 18 h
Escherichia coli [20] = experiment: Antibacterial activity against Escherichia coli ATCC 25922 after 18 hrs in presence of MgCl2 by broth dilution method; assay type: functional; settings: ATCC 25922, 18 h
Escherichia coli [21] = experiment: Antibacterial activity against Escherichia coli ATCC 25922 after 18 hrs in presence of CaCl2 by broth dilution method; assay type: functional; settings: ATCC 25922, 18 h
Escherichia coli [22] = experiment: Antibacterial activity against Escherichia coli ATCC 25922 after 18 hrs in presence of ZnCl2 by broth dilution method; assay type: functional; settings: ATCC 25922, 18 h
Escherichia coli [23] = experiment: Antibacterial activity against Escherichia coli ATCC 25922 after 18 hrs in presence of FeCl3 by broth dilution method; assay type: functional; settings: ATCC 25922, 18 h
Escherichia coli [24] = experiment: Antibacterial activity against Escherichia coli ATCC 25922 after 18 hrs in presence of 12.5% human heat-inactivated serum by broth dilution method; assay type: functional; settings: ATCC 25922, 18 h
Escherichia coli [25] = experiment: Antibacterial activity against Escherichia coli ATCC 25922 after 18 hrs in presence of 25% human heat-inactivated serum by broth dilution method; assay type: functional; settings: ATCC 25922, 18 h
Escherichia coli [26] = experiment: Antibacterial activity against Escherichia coli ATCC 25922 after 18 hrs in presence of 50% human heat-inactivated serum by broth dilution method; assay type: functional; settings: ATCC 25922, 18 h

`CC[C@H](C)CCCCC(=O)N[C@@H](CCN)C(=O)N[C@H](C(=O)N[C@@H](CCN)C(=O)N[C@H]1CCNC(=O)[C@H]([C@@H](C)O)NC(=O)[C@H](CCN)NC(=O)[C@H](CCN)NC(=O)[C@H](CC(C)C)NC(=O)[C@@H](Cc2ccccc2)NC(=O)[C@H](CCN)NC1=O)[C@@H](C)O` (X1-[Dab]T[Dab][Dab][Dab][dF]L[Dab][Dab]T; lactam 4-C) gave an MIC95 (Escherichia coli [1]) of 2 µM (≈ 2.41 µg/mL), an MIC95 (Escherichia coli [2]) of 1 µM (≈ 1.2 µg/mL) and an MIC95 (Salmonella typhimurium [3]) of 2 µM (≈ 2.41 µg/mL). The MIC95 [4] was 1 µM (≈ 1.2 µg/mL), the MIC95 (Staphylococcus aureus [5]) was 64 µM (≈ 77 µg/mL) and the MIC95 (Staphylococcus aureus [6]) was 64 µM (≈ 77 µg/mL). It also gave an MIC95 [7] of 32 µM (≈ 38.5 µg/mL), an MIC95 (Staphylococcus aureus [8]) of 32 µM (≈ 38.5 µg/mL) and an MBC (Escherichia coli [9]) of 4 µM (≈ 4.81 µg/mL). It also gave an MBC (Escherichia coli [10]) of 2 µM (≈ 2.41 µg/mL), an MBC (Salmonella typhimurium [11]) of 2 µM (≈ 2.41 µg/mL) and an MBC [12] of 2 µM (≈ 2.41 µg/mL). The MBC (Staphylococcus aureus [13]) was 64 µM (≈ 77 µg/mL), the MBC (Staphylococcus aureus [14]) was 64 µM (≈ 77 µg/mL) and the MBC [15] was 32 µM (≈ 38.5 µg/mL). For the same molecule, the MBC (Staphylococcus aureus [16]) was 64 µM (≈ 77 µg/mL), the MIC (Escherichia coli [17]) was 8 µM and the MIC (Escherichia coli [18]) was 2 µM. It also gave an MIC (Escherichia coli [19]) of 2 µM, an MIC (Escherichia coli [20]) of 4 µM and an MIC (Escherichia coli [21]) of 2 µM. For the same molecule, the MIC (Escherichia coli [22]) was 2 µM, the MIC (Escherichia coli [23]) was 2 µM and the MIC (Escherichia coli [24]) was 2 µM. For the same molecule, the MIC (Escherichia coli [25]) was 2 µM and the MIC (Escherichia coli [26]) was 4 µM.

Source: ChEMBL document CHEMBL4177755, “Combating Drug-Resistant Fungi with Novel Imperfectly Amphipathic Palindromic Peptides” (J Med Chem, 2018)
